The text below walks through data of ChEMBL document CHEMBL1629621, “Evaluation of strategies for improving proteolytic resistance of antimicrobial peptides by using variants of EFK17, an internal segment of LL-37” (Antimicrob Agents Chemother, 2009).

≈ marks a conversion by molar mass, not a printed value. Calls of active or inactive are those of the source. The rule behind the calls is not given here. Where a SMILES comes first, the peptide text is derived from it.

Data set [1] concerns Pseudomonas aeruginosa. Kind of data set: Antimicrobial activity against Pseudomonas aeruginosa ATCC 27853 after 21 hrs by broth microdilution method. It counts as functional. Particulars: ATCC 27853, 21 h. Summed up: (§1)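 Microtiter broth dilution at 37°C for 21 h in DEAE-refined LB medium prepared in 10 mM Tris, pH 7.4. Bacteria were grown overnight in 3% trypticase soy broth, rinsed in Tris and used at about 10^6 CFU/ml. Final peptide was 0.6–80 µM in twofold steps. Growth was read visually as pellet and at OD540. MIC is >95% inhibition with no visible pellet. Two separate experiments.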
A general note: Broth dilution looks for growth in wells or tubes with falling amounts of substance.

Data set [2] in a line: Stability of the compound at 136 uM after 4 hrs in presence of […] V8 protease. It counts as ADME. Summed up: (§2)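 Peptide at 136 µM was incubated with protease (peptide:enzyme 300:1) for 4 h at 37°C in 10 mM Tris, pH 7.4. The reaction was stopped by boiling in Laemmli buffer, then run on Tris-Tricine 16.5% SDS-PAGE and Coomassie stained. Band densitometry gave the undegraded fraction, normalized to peptide incubated without enzyme. Two separate experiments.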

The test system of data set [3] is Lipid bilayer. Kind of data set: Induction of DOPC-cholesterol liposome leakage in cell-free system at 0.1 to 1 uM after 45 mins. It is filed as functional. Summed up:
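Carboxyfluorescein-loaded (100 mM, self-quenching) DOPC-cholesterol 3:2 unilamellar liposomes, about 110 nm, at 10 µM lipid in Tris buffer at 37°C with stirring. Peptide was added at a single concentration per experiment, between 0.01 and 1 µM. After a 10 min baseline, fluorescence increase was followed for 45 min and the limiting leakage level taken.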

In data set [4] the test system is Staphylococcus aureus. Kind of data set: Antimicrobial activity against Staphylococcus aureus 2844 after 21 hrs by broth microdilution method. It counts as functional. Particulars: Staphylococcus aureus, 2844, 21 h. Summed up:
as §1

Data set [5] is described as follows: Stability of the compound at 136 uM after 4 hrs in presence of aureolysin. It counts as ADME. The procedure, abridged:
as §2

Data set [6] is described as follows: Stability of the compound at 136 uM after 4 hrs in presence of Pseudomonas aeruginosa elastase. It is filed as ADME. Summed up: as §2
Data set [7] in a line: Stability of the compound at 136 uM after 4 hrs in presence of human neutrophil elastase. It counts as ADME. Summed up: as §2
For data set [8], the system named is Staphylococcus aureus. Kind of data set: Antimicrobial activity against Staphylococcus aureus FDA 486 after 21 hrs by broth microdilution method. It is filed as functional. As to conditions: FDA 486, 21 h. Summed up:
as §1

Data set [9] deals with Staphylococcus aureus. Kind of data set: Antimicrobial activity against Staphylococcus aureus 29213 after 21 hrs by broth microdilution method. It is filed as functional. Particulars: Staphylococcus aureus, 29213, 21 h. The procedure, abridged: as §1
The subject of data set [10] is Pseudomonas aeruginosa. Kind of data set: Antimicrobial activity against Pseudomonas aeruginosa 15159 after 21 hrs by broth microdilution method. It is filed as functional. Particulars: Pseudomonas aeruginosa, 15159, 21 h. Summed up:
as §1

Data set [11] has as its system Lipid bilayer. Kind of data set: Binding affinity to DOPC-cholesterol liposome at 10 to 1000 uM after 45 mins by ellipsometry. The procedure, abridged: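 Ellipsometry on DOPC-cholesterol bilayers deposited from DDM micelles onto silica. Peptide was added cumulatively in 10 mM Tris, pH 7.4, with 5 mM glucose at 37°C; […] adds 150 mM NaCl. Each step was followed 45 min to saturation. Adsorbed amount was calculated from refractive index and thickness, with dn/dc 0.154 cm3/g. Duplicates.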

Take `CC(=O)N[C@@H](CCC(=O)O)C(=O)N[C@@H](Cc1c[nH]c2ccccc12)C(=O)N[C@@H](CCCCN)C(=O)N[C@@H](CCCNC(=N)N)C(=O)N[C@@H](Cc1c[nH]c2ccccc12)C(=O)N[C@H](C(=O)N[C@@H](CCC(N)=O)C(=O)N[C@@H](CCCNC(=N)N)C(=O)N[C@@H](Cc1c[nH]c2ccccc12)C(=O)N[C@@H](CCCCN)C(=O)N[C@@H](CC(=O)O)C(=O)N[C@@H](Cc1c[nH]c2ccccc12)C(=O)N[C@@H](CC(C)C)C(=O)N[C@@H](CCCNC(=N)N)C(=O)N[C@@H](CC(N)=O)C(=O)N[C@@H](CC(C)C)C(=O)N[C@H](C(N)=O)C(C)C)C(C)C` (Ac-EWKRWVQRWKDWLRNLV-NH2): the minimum inhibitory concentration (MIC) (commonly the lowest concentration that inhibits growth of the organism) in the data set with Pseudomonas aeruginosa [1] stood at 10 µM (≈ 24.4 µg/mL); in the data set on Staphylococcus aureus [4], 5 µM (≈ 12.2 µg/mL); with Staphylococcus aureus [8] it was 5 µM (≈ 12.2 µg/mL); in the data set on Staphylococcus aureus [9], 10 µM (≈ 24.4 µg/mL); with Pseudomonas aeruginosa [10], 10 µM (≈ 24.4 µg/mL). In addition, the Stability result in [2] is recorded as “Stable”; in data set [5], “Stable”; in [6] it was “Unstable”; in [7] it was “Stable”. Also, the result in the data set with Lipid bilayer [3] was Active.
Turning to `CC[C@@H](C)[C@@H](NC(=O)[C@H](CCCNC(=N)N)NC(=O)[C@H](CCC(N)=O)NC(=O)[C@@H](NC(=O)[C@H](NC(=O)[C@H](CCCNC(=N)N)NC(=O)[C@H](CCCCN)NC(=O)[C@@H](Cc1ccccc1)NC(=O)[C@H](CCC(=O)O)NC(C)=O)[C@H](C)CC)C(C)C)C(=O)N[C@@H](CCCCN)C(=O)N[C@@H](CC(=O)O)C(=O)N[C@H](Cc1ccccc1)C(=O)N[C@@H](CC(C)C)C(=O)N[C@@H](CCCNC(=N)N)C(=O)N[C@@H](CC(N)=O)C(=O)N[C@@H](CC(C)C)C(=O)N[C@H](C(N)=O)C(C)C` [listing 1 of 2 here], the MIC against Pseudomonas aeruginosa [1], against Staphylococcus aureus [4], against Staphylococcus aureus [8], in the data set with Staphylococcus aureus [9] and against Pseudomonas aeruginosa [10] was > 80 µM each time.
Regarding `CC[C@@H](C)[C@@H](NC(=O)[C@H](CCCNC(=N)N)NC(=O)[C@H](CCC(N)=O)NC(=O)[C@@H](NC(=O)[C@H](NC(=O)[C@H](CCCNC(=N)N)NC(=O)[C@H](CCCCN)NC(=O)[C@@H](Cc1ccccc1)NC(=O)[C@@H](N)CCC(=O)O)[C@H](C)CC)C(C)C)C(=O)N[C@@H](CCCCN)C(=O)N[C@@H](CC(=O)O)C(=O)N[C@H](Cc1ccccc1)C(=O)N[C@@H](CC(C)C)C(=O)N[C@@H](CCCNC(=N)N)C(=O)N[C@@H](CC(N)=O)C(=O)N[C@@H](CC(C)C)C(=O)N[C@H](C(=O)O)C(C)C` [listing 1 of 2 here], the MIC in the data set with Pseudomonas aeruginosa [1], with Staphylococcus aureus [4], with Staphylococcus aureus [8], in the data set on Staphylococcus aureus [9] and with Pseudomonas aeruginosa [10] was > 80 µM each time.
For the compound `CC[C@@H](C)[C@@H](NC(=O)[C@H](CCCNC(=N)N)NC(=O)[C@H](CCC(N)=O)NC(=O)[C@@H](NC(=O)[C@H](NC(=O)[C@H](CCCNC(=N)N)NC(=O)[C@H](CCCCN)NC(=O)[C@@H](Cc1ccccc1)NC(=O)[C@H](CCC(=O)O)NC(C)=O)[C@H](C)CC)C(C)C)C(=O)N[C@@H](CCCCN)C(=O)N[C@@H](CC(=O)O)C(=O)N[C@H](Cc1ccccc1)C(=O)N[C@@H](CC(C)C)C(=O)N[C@@H](CCCNC(=N)N)C(=O)N[C@@H](CC(N)=O)C(=O)N[C@@H](CC(C)C)C(=O)N[C@H](C(N)=O)C(C)C` [listing 2 of 2 here], the Stability entry in [2], in data set [5], in data set [6] and in data set [7] was “Stable” throughout.
Consider `CC[C@@H](C)[C@@H](NC(=O)[C@H](CCCNC(=N)N)NC(=O)[C@H](CCC(N)=O)NC(=O)[C@@H](NC(=O)[C@H](NC(=O)[C@H](CCCNC(=N)N)NC(=O)[C@H](CCCCN)NC(=O)[C@@H](Cc1ccccc1)NC(=O)[C@@H](N)CCC(=O)O)[C@H](C)CC)C(C)C)C(=O)N[C@@H](CCCCN)C(=O)N[C@@H](CC(=O)O)C(=O)N[C@H](Cc1ccccc1)C(=O)N[C@@H](CC(C)C)C(=O)N[C@@H](CCCNC(=N)N)C(=O)N[C@@H](CC(N)=O)C(=O)N[C@@H](CC(C)C)C(=O)N[C@H](C(=O)O)C(C)C` [listing 2 of 2 here], for which the Stability result in data set [2], in data set [5], in [6] and in data set [7] was “Stable” each time.
As to `CC[C@H](C)[C@H](NC(=O)[C@H](CCCNC(=N)N)NC(=O)[C@H](CCC(N)=O)NC(=O)[C@@H](NC(=O)[C@H](NC(=O)[C@H](CCCNC(=N)N)NC(=O)[C@H](CCCCN)NC(=O)[C@@H](Cc1ccccc1)NC(=O)[C@@H](N)CCC(=O)O)[C@@H](C)CC)C(C)C)C(=O)N[C@@H](CCCCN)C(=O)N[C@@H](CC(=O)O)C(=O)N[C@H](Cc1ccccc1)C(=O)N[C@@H](CC(C)C)C(=O)N[C@@H](CCCNC(=N)N)C(=O)N[C@@H](CC(N)=O)C(=O)N[C@@H](CC(C)C)C(=O)N[C@H](C(=O)O)C(C)C`, the result in the data set with Lipid bilayer [3] and in the data set on Lipid bilayer [11] was Active.
With `CC[C@H](C)[C@H](NC(=O)[C@H](CCCCN)NC(=O)[C@H](CCC(=O)O)NC(=O)[C@H](CCCCN)NC(=O)[C@H](CO)NC(=O)[C@H](CCCCN)NC(=O)[C@H](CCCNC(=N)N)NC(=O)[C@H](Cc1ccccc1)NC(=O)[C@H](Cc1ccccc1)NC(=O)[C@H](CC(=O)O)NC(=O)CNC(=O)[C@H](CC(C)C)NC(=O)[C@@H](N)CC(C)C)C(=O)NCC(=O)N[C@@H](CCCCN)C(=O)N[C@@H](CCC(=O)O)C(=O)N[C@@H](Cc1ccccc1)C(=O)N[C@@H](CCCCN)C(=O)N[C@@H](CCCNC(=N)N)C(=O)N[C@H](C(=O)N[C@H](C(=O)N[C@@H](CCC(N)=O)C(=O)N[C@@H](CCCNC(=N)N)C(=O)N[C@H](C(=O)N[C@@H](CCCCN)C(=O)N[C@@H](CC(=O)O)C(=O)N[C@@H](Cc1ccccc1)C(=O)N[C@@H](CC(C)C)C(=O)N[C@@H](CCCNC(=N)N)C(=O)N[C@@H](CC(N)=O)C(=O)N[C@@H](CC(C)C)C(=O)N[C@H](C(=O)N1CCC[C@H]1C(=O)N[C@@H](CCCNC(=N)N)C(=O)N[C@H](C(=O)N[C@@H](CCC(=O)O)C(=O)N[C@@H](CO)C(=O)O)[C@@H](C)O)C(C)C)[C@@H](C)CC)C(C)C)[C@@H](C)CC` [CATHELICIDIN], the MIC is 2.5 µM (≈ 11.2 µg/mL) in the data set on Pseudomonas aeruginosa [1]; 5 µM (≈ 22.5 µg/mL) in the data set on Staphylococcus aureus [4]; 2.5 µM (≈ 11.2 µg/mL) in the data set with Staphylococcus aureus [8]; 5 µM (≈ 22.5 µg/mL) against Staphylococcus aureus [9]; 2.5 µM (≈ 11.2 µg/mL) with Pseudomonas aeruginosa [10]. Also, the Stability entry in [2], in data set [5], in [6] and in [7] was “Unstable” throughout.
Turning to `CC[C@H](C)[C@@H](NC(=O)[C@H](CCCNC(=N)N)NC(=O)[C@H](CCC(N)=O)NC(=O)[C@@H](NC(=O)[C@H](NC(=O)[C@H](CCCNC(=N)N)NC(=O)[C@H](CCCCN)NC(=O)[C@@H](Cc1ccccc1)NC(=O)[C@H](CCC(=O)O)NC(C)=O)[C@@H](C)CC)C(C)C)C(=O)N[C@@H](CCCCN)C(=O)N[C@@H](CC(=O)O)C(=O)N[C@H](Cc1ccccc1)C(=O)N[C@@H](CC(C)C)C(=O)N[C@@H](CCCNC(=N)N)C(=O)N[C@@H](CC(N)=O)C(=O)N[C@@H](CC(C)C)C(=O)N[C@H](C(N)=O)C(C)C`, the result in the data set with Lipid bilayer [3] was Active.
